# According to ChEMBL document CHEMBL4138042, “A Scaffold Merging Approach to Hsp90 C-terminal Inhibition: Synthesis and Evaluation of a Chimeric Library” (Medchemcomm, 2017):
# Activity calls are given as the source filed them. The calls are words filed in the database; no cut-off is given here.
# Columns and labels:
# [1] = target: T1, Heat shock protein HSP90 (Homo sapiens) (UniProt P07900+P08238); test: Inhibition of HSP90 in human MCF7 cells assessed as reduction in ERalpha protein level incubated for 24 hrs by Western blotting method; type: cell-based
# In short: (§1)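 Treated MCF-7 cells were analysed by western blot for the Hsp90 clients HER2, CDK4, ER-α and cyclin D1. Actin served as the Hsp90-independent control protein.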
# [2] = target: T1, Heat shock protein HSP90 (Homo sapiens); test: Inhibition of HSP90 in human MCF7 cells assessed as reduction in cyclin D1 protein level incubated for 24 hrs by Western blotting method; type: cell-based; in short: as §1
# [3] = system: MCF7; test: Antiproliferative activity in human MCF7 cells incubated for 72 hrs by MTS/PMS cell proliferation assay; type: functional, cell-based; settings: MCF7, 72 h
# In short: (§2)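 Values are mean ± SD of at least three separate experiments, each run in triplicate.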
# [4] = target: T1, Heat shock protein HSP90 (Homo sapiens); test: Inhibition of HSP90 in human PC3-MM2 cells expressing luciferase assessed as reduction in heat-denatured lucifearse refolding incubated for 1 hr by luciferase rematuration assay; type: cell-based
# In short: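 PC3-MM2 cells expressing firefly luciferase were heated to denature luciferase, then incubated with DMSO or test compound. Luciferase activity was then measured to gauge refolding. Read-out is RLU relative to DMSO, given as mean ± SD of at least two separate experiments run in triplicate.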
# [5] = system: MCF7; test: Induction of heat shock response in human MCF7 cells assessed as effect on Hsp90 protein levels at antiproliferative 0.5 and 10 fold IC50 incubated for 24 hrs by Western blotting method; type: cell-based; settings: mcf7, 24 h
# [6] = target: T1, Heat shock protein HSP90 (Homo sapiens); test: Inhibition of HSP90 in human MCF7 cells assessed as reduction in HER2 protein level incubated for 24 hrs by Western blotting method; type: cell-based; in short: as §1
# [7] = system: MCF7; test: Effect on actin protein expression in human MCF7 cells at 0.5 and 10 fold antiproliferative IC50 incubated for 24 hrs by Western blotting method; type: cell-based; settings: mcf7, 24 h; in short: as §1
# [8] = system: SK-BR-3; test: Antiproliferative activity in human SKBR3 cells incubated for 72 hrs by MTS/PMS cell proliferation assay; type: functional, cell-based; settings: SK-BR-3, 72 h; in short: as §2
# [9] = system: MCF7; test: Induction of heat shock response in human MCF7 cells assessed as effect on Hsp70 protein levels at 0.5 and 10 fold antiproliferative IC50 incubated for 24 hrs by Western blotting method; type: cell-based; settings: mcf7, 24 h
# [10] = target: T1, Heat shock protein HSP90 (Homo sapiens); test: Inhibition of HSP90 in human MCF7 cells assessed as reduction in CDK4 protein level incubated for 24 hrs by Western blotting method; type: cell-based; in short: as §1
# [11] = Inhibition of full length chicken Hsp90beta (1 to 728 amino acids); parameters: species or system Gallus gallus
SMILES,EC50 [3] [µM],inhibition [4],EC50 [8] [µM],further results
CN1CCC(Oc2ccc(-c3ccc(NC(=O)c4ccc(Br)cc4)cc3)c(-c3cccc(C(F)(F)F)c3)c2)CC1,3.4,Active,3.5,inhibition [1]: Dose-dependent effect; inhibition [2]: Dose-dependent effect; Activity [5]: Non-Toxic; inhibition [6]: Dose-dependent effect; Activity [7]: Non-Toxic; Activity [9]: Non-Toxic; inhibition [10]: Dose-dependent effect
CN1CCC(Oc2ccc(-c3cccc(NC(=O)c4ccc(C(C)(C)C)cc4)c3)c(-c3cccc(C(F)(F)F)c3)c2)CC1,2.8,–,1.8,–
CN1CCC(Oc2ccc(-c3ccc(NC(=O)c4cn(Cc5ccc(C(C)(C)C)cc5)nn4)cc3)c(-c3cccc(C(F)(F)F)c3)c2)CC1,5,inactive,4.4,–
CC(=O)Oc1ccc(C(=O)Nc2cccc(-c3ccc(OC4CCN(C)CC4)cc3-c3cccc(C(F)(F)F)c3)c2)cc1CC=C(C)C,3,–,2.9,–
COc1ccc(Cn2cc(C(=O)Nc3ccc(-c4ccc(OC5CCN(C)CC5)cc4-c4cccc(C(F)(F)F)c4)cc3)nn2)cc1,0.9,Active,0.5,–
CN1CCC(Oc2ccc(-c3cccc(NC(=O)c4cn(Cc5ccc([N+](=O)[O-])cc5)nn4)c3)c(-c3cccc(C(F)(F)F)c3)c2)CC1,2,Active,1.9,–
CO[C@@H]1[C@@H](OC(N)=O)[C@@H](O)[C@H](Oc2ccc3c(O)c(NC(=O)c4ccc(O)c(CC=C(C)C)c4)c(=O)oc3c2C)OC1(C)C [NOVOBIOCIN],–,–,–,EC50 [11]: 700 µM
CN1CCC(Oc2ccc(-c3ccc(NC(=O)c4cn(Cc5ccc([N+](=O)[O-])cc5)nn4)cc3)c(-c3cccc(C(F)(F)F)c3)c2)CC1,1,Active,0.8,–
CN1CCC(Oc2ccc(-c3ccc(NC(=O)c4cn(Cc5ccccc5)nn4)cc3)c(-c3cccc(C(F)(F)F)c3)c2)CC1,2.9,Active,2.2,–
CN1CCC(Oc2ccc(-c3cccc(NC(=O)c4cn(Cc5ccccc5)nn4)c3)c(-c3cccc(C(F)(F)F)c3)c2)CC1,1.7,Active,2.2,inhibition [1]: Dose-dependent effect; inhibition [2]: Dose-dependent effect; Activity [5]: Non-Toxic; inhibition [6]: Dose-dependent effect; Activity [7]: Non-Toxic; Activity [9]: Non-Toxic; inhibition [10]: Dose-dependent effect
COc1ccc(Cn2cc(C(=O)Nc3cccc(-c4ccc(OC5CCN(C)CC5)cc4-c4cccc(C(F)(F)F)c4)c3)nn2)cc1,4,Active,4,–
CN1CCC(Oc2ccc(-c3cccc(NC(=O)c4cn(Cc5ccc(C(C)(C)C)cc5)nn4)c3)c(-c3cccc(C(F)(F)F)c3)c2)CC1,3,inactive,3,–
CN1CCC(Oc2ccc(-c3cccc(NC(=O)c4ccc(Br)cc4)c3)c(-c3cccc(C(F)(F)F)c3)c2)CC1,3.9,Active,3,inhibition [1]: Dose-dependent effect; inhibition [2]: Dose-dependent effect; Activity [5]: Non-Toxic; inhibition [6]: Dose-dependent effect; Activity [7]: Non-Toxic; Activity [9]: Non-Toxic; inhibition [10]: Dose-dependent effect
CC(=O)Oc1ccc(C(=O)Nc2ccc(-c3ccc(OC4CCN(C)CC4)cc3-c3cccc(C(F)(F)F)c3)cc2)cc1CC=C(C)C,2.6,–,2.3,–
CN1CCC(Oc2ccc(-c3ccc(NC(=O)c4ccc(C(C)(C)C)cc4)cc3)c(-c3cccc(C(F)(F)F)c3)c2)CC1,3,–,2.4,–

# Now from value to compound, other results behind:
EC50 [3] [µM],inhibition [4],EC50 [8] [µM],SMILES,further results
3.3,–,3.2,CC(=O)Oc1ccc(C(=O)Nc2ccc(-c3ccc(OC4CCN(C)CC4)cc3-c3cccc(F)c3)cc2)cc1CC=C(C)C,–
2.1,–,4.2,COc1cccc(-c2cc(C(=O)Nc3ccc(-c4ccc(OC5CCN(C)CC5)cc4-c4cccc(F)c4)cc3)ccc2OC)c1,–
1.6,–,1.5,COc1cccc(-c2cc(C(=O)Nc3cccc(-c4ccc(OC5CCN(C)CC5)cc4)c3)ccc2OC)c1,–
2.3,–,1.9,COc1cccc(-c2cc(C(=O)Nc3cccc(-c4ccc(OC5CCN(C)CC5)cc4-c4cccc(C(F)(F)F)c4)c3)ccc2OC)c1,–
4.4,–,3.3,CC(=O)Oc1ccc(C(=O)Nc2cccc(-c3ccc(OC4CCN(C)CC4)cc3-c3cccc(F)c3)c2)cc1CC=C(C)C,–
4.2,–,4.2,CN1CCC(Oc2ccc(-c3ccc(NC(=O)c4ccc(C(C)(C)C)cc4)cc3)c(-c3cccc(F)c3)c2)CC1,–
5.2,–,6.2,CN1CCC(Oc2ccc(-c3cccc(NC(=O)c4ccc(C(C)(C)C)cc4)c3)c(-c3cccc(F)c3)c2)CC1,–
5.1,Active,5.2,CN1CCC(Oc2ccc(-c3ccc(NC(=O)c4ccc(Br)cc4)cc3)c(-c3cccc(F)c3)c2)CC1,–
2.2,–,1.8,COc1cccc(-c2cc(C(=O)Nc3ccc(-c4ccc(OC5CCN(C)CC5)cc4-c4cccc(C(F)(F)F)c4)cc3)ccc2OC)c1,–
4.2,–,4.1,COc1cccc(-c2cc(C(=O)Nc3cccc(-c4ccc(OC5CCN(C)CC5)cc4-c4cccc(F)c4)c3)ccc2OC)c1,–
5.6,Active,5.9,CN1CCC(Oc2ccc(-c3cccc(NC(=O)c4ccc(Br)cc4)c3)c(-c3cccc(F)c3)c2)CC1,–
2.7,–,3.5,COc1cccc(-c2cc(C(=O)NCCc3ccc(OC4CCN(C)CC4)cc3-c3cccc(C(F)(F)F)c3)ccc2OC)c1,–
